From ChEMBL document CHEMBL3745677, “Discovery of 6-(4-{[5-Cyclopropyl-3-(2,6-dichlorophenyl)isoxazol-4-yl]methoxy}piperidin-1-yl)-1-methyl-1H-indole-3-carboxylic Acid: A Novel FXR Agonist for the Treatment of Dyslipidemia” (J Med Chem, 2015)

What was measured:
Progesterone receptor = molecular target: T1, Progesterone receptor (Homo sapiens, UniProt P06401); assay: Agonist activity at progesterone receptor (unknown origin) expressed in HEK293 cells assessed as transcriptional activation; type: cell-based
T1 sequence (P06401 whole entry): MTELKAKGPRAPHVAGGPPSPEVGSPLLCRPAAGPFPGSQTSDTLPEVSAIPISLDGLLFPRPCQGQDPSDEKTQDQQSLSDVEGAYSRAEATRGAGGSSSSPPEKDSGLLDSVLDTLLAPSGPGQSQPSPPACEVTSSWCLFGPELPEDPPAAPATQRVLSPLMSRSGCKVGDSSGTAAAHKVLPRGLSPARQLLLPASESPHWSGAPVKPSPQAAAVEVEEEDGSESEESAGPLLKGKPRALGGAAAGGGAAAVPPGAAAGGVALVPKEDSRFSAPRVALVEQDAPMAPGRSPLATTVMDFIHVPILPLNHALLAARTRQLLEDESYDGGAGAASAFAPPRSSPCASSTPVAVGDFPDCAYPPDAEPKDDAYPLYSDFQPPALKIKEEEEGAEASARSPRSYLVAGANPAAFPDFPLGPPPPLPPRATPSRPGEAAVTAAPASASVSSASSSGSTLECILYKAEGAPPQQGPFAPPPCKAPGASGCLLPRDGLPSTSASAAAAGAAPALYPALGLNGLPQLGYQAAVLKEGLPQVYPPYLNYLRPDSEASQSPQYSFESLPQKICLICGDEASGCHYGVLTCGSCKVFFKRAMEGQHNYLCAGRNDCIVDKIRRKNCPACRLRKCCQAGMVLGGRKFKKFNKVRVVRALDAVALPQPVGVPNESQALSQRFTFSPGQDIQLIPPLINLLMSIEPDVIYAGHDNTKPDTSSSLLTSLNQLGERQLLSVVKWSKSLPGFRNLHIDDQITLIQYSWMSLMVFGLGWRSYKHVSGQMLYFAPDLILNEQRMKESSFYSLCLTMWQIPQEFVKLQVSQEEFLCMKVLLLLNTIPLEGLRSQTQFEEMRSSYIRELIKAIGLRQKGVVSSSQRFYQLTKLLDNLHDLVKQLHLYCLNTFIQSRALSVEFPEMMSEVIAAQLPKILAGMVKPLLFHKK

[1] = Cmax in Sprague-Dawley rat at 3 mg/kg, po by LC-MS/MS analysis; type: ADME, organism-based; set-up: dose 3 mg/kg, route oral; details: in vivo
In short: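 Sprague Dawley rats, Beagle dogs and Cynomolgus monkeys were dosed IV at 1 mg/kg (rat, dog) or 0.91 mpk (monkey) in 5% Solutol/5% EtOH in saline. Oral/nasogastric dosing was 3 mpk in 1.0% CMC/0.25% PS80/0.05% antifoam in purified water. Samples were processed to plasma and analysed by LC-MS/MS; values are mean ± SD, N=2-3.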

Mus musculus = assay: Antidyslipidemic activity in western-diet fed mouse expressing LDL-receptor (-/-) assessed as decrease in total cholesterol level at 30 mg/kg qd for a week administered via gavage […]; type: functional; details: po
In short: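 Male LDLR null mice, six per group, were gavaged once daily for one week with compound (in situ sodium salt) or vehicle (5% Solutol, 5% EtOH, 1% wt/v CMC) at 5 mL/kg. On day 7 they were bled by cardiac puncture under CO2 anaesthesia. Serum cholesterol and triglycerides were measured enzymatically on a clinical chemistry analyser (mean ± SD, n=6). ED50 was obtained by nonlinear regression.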

Rattus norvegicus = assay: Antidyslipidemic activity in ZDF rat assessed as HDL level at 30 mg/kg for 9 days by FPLC analysis (reference value: 48.3 mg/dL); type: functional, Zucker

- EC50 (Progesterone receptor): > 10 µM
- Cmax [1]: 130 ng/mL
Structure (SMILES): Cn1cc(C(=O)O)c2ccc(N3CCC(OCc4c(-c5c(Cl)cccc5Cl)noc4C4CC4)CC3)cc21 [TERN-101]
- inhibition in vivo at 30 mg/kg (Mus musculus): 83%
- Activity (Rattus norvegicus): 94 mg/dL
